Measurements taken from ChEMBL document CHEMBL3046081, “Phytotoxic effect, uptake, and transformation of biochanin A in selected weed species” (J Agric Food Chem, 2012).
The source made the active and inactive calls. No cut-off for these calls is given here.

Assays:
Root [1] = experiment: Drug metabolism in Echinochloa crus-galli (barnyard grass) root assessed as transformation to pratensein at 20 uM after 14 days measured per gm of dry weight by LC-MS analysis; type: ADME; conditions: 336 h
Method in brief: (§1)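 Pregerminated seeds, 14 per container, transplanted onto 0.5% agar medium containing biochanin A. Grown at 24 ± 1 °C under a 16 h light/8 h dark photoperiod and harvested 14 days after transplanting. Roots and shoots collected separately, blotted, washed twice, then freeze-dried. Tissue extracted by ASE at 40 °C and analysed by LC-ESI-MS against commercial standards. Two replicates per treatment.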

Shoot [2] = experiment: Drug metabolism in Silene noctiflora shoot assessed as transformation to genistein at 20 uM after 14 days measured per gm of dry weight by LC-MS analysis; type: ADME; conditions: 336 h; method in brief: as §1
Shoot [3] = experiment: Drug metabolism in Silene noctiflora shoot assessed as transformation to pratensein at 400 uM after 14 days measured per gm of dry weight by LC-MS analysis; type: ADME; conditions: 336 h
Method in brief: (§2)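 Pregerminated seeds (14 per container) were grown on 20 mL 0.5% agar medium containing biochanin A, at 24 ± 1 °C with a 16 h light/8 h dark cycle. There were two replicates per treatment: 14 containers for S. noctiflora, 9 for G. molle and E. crus-galli. At 14 days, roots and shoots were harvested separately, washed, blotted and freeze-dried. Extraction was ASE at 40 °C, 1600 psi, 3 cycles. Analysis was LC-ESI-MS SIM against standards.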

Root [4] = experiment: Drug metabolism in Echinochloa crus-galli (barnyard grass) root assessed as transformation to genistein at 400 uM after 14 days measured per gm of dry weight by LC-MS analysis; type: ADME; conditions: 336 h; method in brief: as §1
Shoot [5] = experiment: Drug uptake in Geranium molle shoot at 400 uM after 14 days measured per gm of dry weight by LC-MS analysis; type: ADME; conditions: 336 h; method in brief: as §2
Shoot [6] = experiment: Drug metabolism in Silene noctiflora shoot assessed as transformation to pratensein at 20 uM after 14 days measured per gm of dry weight by LC-MS analysis; type: ADME; conditions: 336 h; method in brief: as §1
Root [7] = experiment: Drug metabolism in Geranium molle root assessed as transformation to sissotrin at 20 uM after 14 days measured per gm of dry weight by LC-MS analysis; type: ADME; conditions: 336 h; method in brief: as §1
Shoot [8] = experiment: Drug metabolism in Echinochloa crus-galli (barnyard grass) shoot assessed as transformation to sissotrin at 20 uM after 14 days measured per gm of dry weight by LC-MS analysis; type: ADME; conditions: 336 h; method in brief: as §1
Root [9] = experiment: Drug metabolism in Silene noctiflora root assessed as transformation to dihydrobiochanin A at 20 uM after 14 days measured per gm of dry weight by LC-MS analysis; type: ADME; conditions: 336 h; method in brief: as §1
Root [10] = experiment: Drug metabolism in Echinochloa crus-galli (barnyard grass) root assessed as transformation to sissotrin at 20 uM after 14 days measured per gm of dry weight by LC-MS analysis; type: ADME; conditions: 336 h; method in brief: as §1
Root [11] = experiment: Drug metabolism in Silene noctiflora root assessed as transformation to pratensein at 400 uM after 14 days measured per gm of dry weight by LC-MS analysis; type: ADME; conditions: 336 h; method in brief: as §1
Root [12] = experiment: Drug metabolism in Geranium molle root assessed as transformation to pratensein at 20 uM after 14 days measured per gm of dry weight by LC-MS analysis; type: ADME; conditions: 336 h; method in brief: as §1
Shoot [13] = experiment: Drug metabolism in Echinochloa crus-galli (barnyard grass) shoot assessed as transformation to pratensein at 400 uM after 14 days measured per gm of dry weight by LC-MS analysis; type: ADME; conditions: 336 h; method in brief: as §1
Root [14] = experiment: Drug uptake in Silene noctiflora root at 400 uM after 14 days measured per gm of dry weight by LC-MS analysis; type: ADME; conditions: 336 h; method in brief: as §2
Lolium perenne = experiment: Phytotoxicity against Lolium perenne (perennial ryegrass) assessed as root growth inhibition at 100 to 400 uM after 2 weeks by agar medium bioassay; type: functional, organism-based
Method in brief: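 Agar bioassay with eight biochanin A doses (0–400 µM). Seeds were pregerminated 48 h at room temperature, then 10 seedlings were placed per Petri dish and grown 2 weeks at 24 ± 1 °C under a 16 h light/8 h dark cycle. […]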

Shoot [15] = experiment: Drug uptake in Silene noctiflora shoot at 400 uM after 14 days measured per gm of dry weight by LC-MS analysis; type: ADME; conditions: 336 h; method in brief: as §2
Root [16] = experiment: Drug metabolism in Silene noctiflora root assessed as transformation to genistein at 20 uM after 14 days measured per gm of dry weight by LC-MS analysis; type: ADME; conditions: 336 h; method in brief: as §1
Shoot [17] = experiment: Drug metabolism in Geranium molle shoot assessed as transformation to dihydrobiochanin A at 20 uM after 14 days measured per gm of dry weight by LC-MS analysis; type: ADME; conditions: 336 h; method in brief: as §1
Shoot [18] = experiment: Drug metabolism in Geranium molle shoot assessed as transformation to genistein at 20 uM after 14 days measured per gm of dry weight by LC-MS analysis; type: ADME; conditions: 336 h; method in brief: as §1
Shoot [19] = experiment: Drug uptake in Echinochloa crus-galli (barnyard grass) shoot at 20 uM after 14 days measured per gm of dry weight by LC-MS analysis; type: ADME; conditions: 336 h; method in brief: as §2
Shoot [20] = experiment: Drug metabolism in Geranium molle shoot assessed as transformation to sissotrin at 400 uM after 14 days measured per gm of dry weight by LC-MS analysis; type: ADME; conditions: 336 h; method in brief: as §1
Root [21] = experiment: Drug metabolism in Echinochloa crus-galli (barnyard grass) root assessed as transformation to pratensein at 400 uM after 14 days measured per gm of dry weight by LC-MS analysis; type: ADME; conditions: 336 h; method in brief: as §1
Shoot [22] = experiment: Drug metabolism in Geranium molle shoot assessed as transformation to dihydrobiochanin A at 400 uM after 14 days measured per gm of dry weight by LC-MS analysis; type: ADME; conditions: 336 h; method in brief: as §1
Shoot [23] = experiment: Drug metabolism in Silene noctiflora shoot assessed as transformation to sissotrin at 20 uM after 14 days measured per gm of dry weight by LC-MS analysis; type: ADME; conditions: 336 h; method in brief: as §2
Root [24] = experiment: Drug metabolism in Geranium molle root assessed as transformation to sissotrin at 400 uM after 14 days measured per gm of dry weight by LC-MS analysis; type: ADME; conditions: 336 h; method in brief: as §1
Root [25] = experiment: Drug metabolism in Geranium molle root assessed as transformation to genistein at 20 uM after 14 days measured per gm of dry weight by LC-MS analysis; type: ADME; conditions: 336 h; method in brief: as §1
Root [26] = experiment: Drug uptake in Geranium molle root at 400 uM after 14 days measured per gm of dry weight by LC-MS analysis; type: ADME; conditions: 336 h; method in brief: as §2
Root [27] = experiment: Drug metabolism in Geranium molle root assessed as transformation to p-coumaric acid at 20 uM after 14 days measured per gm of dry weight by LC-MS analysis; type: ADME; conditions: 336 h; method in brief: as §1
Shoot [28] = experiment: Drug metabolism in Echinochloa crus-galli (barnyard grass) shoot assessed as transformation to genistein at 20 uM after 14 days measured per gm of dry weight by LC-MS analysis; type: ADME; conditions: 336 h; method in brief: as §1
Shoot [29] = experiment: Drug metabolism in Silene noctiflora shoot assessed as transformation to genistein at 400 uM after 14 days measured per gm of dry weight by LC-MS analysis; type: ADME; conditions: 336 h; method in brief: as §1
Root [30] = experiment: Drug metabolism in Echinochloa crus-galli (barnyard grass) root assessed as transformation to p-coumaric acid at 20 uM after 14 days measured per gm of dry weight by LC-MS analysis; type: ADME; conditions: 336 h; method in brief: as §1
Root [31] = experiment: Drug metabolism in Geranium molle root assessed as transformation to genistein at 400 uM after 14 days measured per gm of dry weight by LC-MS analysis; type: ADME; conditions: 336 h; method in brief: as §1

Drug metabolism (Root [1]): 0.38 µmol
Drug metabolism (Shoot [2]): 0.24 µmol
Drug metabolism (Shoot [3]): 0.06 µmol
Drug metabolism (Root [4]): 0.12 µmol
Drug uptake (Shoot [5]): 1.13 µmol
Drug metabolism (Shoot [6]): 0.1 µmol
Drug metabolism (Root [7]): 36.06 µmol
Drug metabolism (Shoot [8]): 0 µmol
Drug metabolism (Root [9]): 0.01 µmol
Drug metabolism (Root [10]): 0.48 µmol
Drug metabolism (Root [11]): 0.11 µmol
Drug metabolism (Root [12]): 0.66 µmol
Drug metabolism (Shoot [13]): 0.24 µmol
Drug uptake (Root [14]): 4.54 µmol
Drug uptake (Shoot [15]): 1.11 µmol
Drug metabolism (Root [16]): 0.08 µmol
Drug metabolism (Shoot [17]): 0.01 µmol
Drug metabolism (Shoot [18]): 0.09 µmol
Drug uptake (Shoot [19]): 0.05 µmol
Drug metabolism (Shoot [20]): 2.41 µmol
Drug metabolism (Root [21]): 0.35 µmol
Drug metabolism (Shoot [22]): 0.02 µmol
Drug metabolism (Shoot [23]): 2.36 µmol
Drug metabolism (Root [24]): 123.61 µmol
Drug metabolism (Root [25]): 0.05 µmol
Drug uptake (Root [26]): 11.46 µmol
Drug metabolism (Root [27]): 0.06 µmol
Drug metabolism (Shoot [28]): 0.28 µmol
Drug metabolism (Shoot [29]): 0.15 µmol
Drug metabolism (Root [30]): 0.15 µmol
Drug metabolism (Root [31]): 0.08 µmol
Structure (SMILES): COc1ccc(-c2coc3cc(O)cc(O)c3c2=O)cc1 [BIOCHANIN]
Activity (Lolium perenne): inactive
